Source: PubChem BioAssay (The Scripps Research Institute Molecular Screening Center)
PLCb3 inh – inhibitors of human phospholipase C beta3. Q01970. Purified PLC-beta3, fluorogenic substrate, fluorescence. inhibition, % at 12.2 µM. hit rate 0.18% among 370,000; in the data active means inhibition above about 11%;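 further: 0% = median of compound wells on plate and 100% = full blocker control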
ADAM17 inh – inhibits human ADAM17; recombinant ADAM17, EDANS/DABCYL FRET peptide cleavage; inhibition, % at 6.95 µM; hit rate 0.83% among 370,000;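 active means inhibition above the mean of compounds lying between control limits plus 3 SD, set per campaign, cut at about 8.5% in these data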;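 further: 0% = DMSO-only wells as the low control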
PLCg1 inh – blocks human PLC-gamma1 enzyme activity | AID 720700 | purified PLC-gamma1, fluorogenic substrate, fluorescence | inhibition, % at 12.2 µM | hit rate 0.84% among 370,000 | P19174
Tb MetRS inh – Trypanosoma brucei MetRS inhibition; hit rate 0.4% among 360,000; inhibition, % at 11.9 µM; purified T. brucei MetRS, ATP depletion, Kinase-Glo luminescence;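 active means inhibition above a per-plate cutoff of the control wells' mean inhibition plus 3 SD, cut at about 5.5% in these data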;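 further: 0% = DMSO wells median and 100% = median of wells with control inhibitor compound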
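Assay system: T. brucei methionyl-tRNA synthetase, purified | Medium: HEPES buffer with MgCl2, KCl, DTT, spermine, BSA, pyrophosphatase | Compound: 11.9 µM single point | Incubation: 15 min enzyme-compound preincubation, 2 h reaction, 10 min detection, 25 °C | Measured by: Kinase-Glo luciferase luminescence reporting remaining unconsumed ATP | Measure: % inhibition normalized to control-well medians | Replication: Singlicate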
ADAM10 inh – inhibitors of human ADAM10 | O14672 | inhibition, % at 7 µM | hit rate 0.62% among 370,000 | recombinant ADAM10, EDANS/DABCYL FRET peptide cleavage, 3 h;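 active means inhibition above a per-campaign cutoff equal to the mean of compounds falling between control-based bounds plus 3 SD, cut at about 20% in these data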;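 further: 0% = DMSO wells while the 100% control is not disclosed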
Tb MetRS conf – Trypanosoma brucei MetRS inhibition confirmed. AID 624412. T. brucei MetRS enzyme, luminescence (ATP depletion). inhibition, % at 11.9 µM. hit rate 93% among 1,400. shares compounds with Tb MetRS inh; in the data active means inhibition above about 7%
Jurkat tox – counter-screen for T. brucei MetRS inhibitors: Jurkat cell cytotoxicity; hit rate 12% among 1,400; shares compounds with Tb MetRS inh; inhibition, % at 8.3 µM; Jurkat cells viability, ATP luminescence; in the data active means inhibition above about 15%;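 further: 0% = vehicle and 100% = reference inhibitor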
TbMetRS FP orth – T. brucei MetRS inhibition, orthogonal assay | inhibition, % at 11.9 µM | hit rate 44% among 1,400 | AID 651607 | purified T. brucei MetRS, fluorescence polarization | shares compounds with Tb MetRS inh; in the data active means inhibition above about 17%;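 further: 0% = vehicle wells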
ADAM10 confirm – confirmation of inhibitors of human ADAM10; shares compounds with ADAM10 inh; ADAM10 QFRET peptide cleavage, EDANS fluorescence; inhibition, % at 6.95 µM; hit rate 1% among 2,100;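 active means inhibition above about 20% chosen separately for each screening run, limit read from the data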;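 further: 0% = DMSO wells and 100% = marimastat wells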
ADAM17 counter – inhibits human ADAM17 in ADAM10 exosite counter-screen; ADAM17 QFRET peptide cleavage, EDANS fluorescence; inhibition, % at 6.95 µM; shares compounds with ADAM10 inh; hit rate 0.5% among 2,100; AID 743214;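 active means mean triplicate inhibition above the solvent-only control wells' mean plus 3 SD, cut at about 12% in these data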;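 further: 0% = DMSO wells and 100% = marimastat wells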
ADAM10 counter – counter-screen for ADAM17 exosite inhibitors: inhibitors of human ADAM10 | shares compounds with ADAM17 inh | recombinant ADAM10, EDANS/DABCYL FRET peptide cleavage, 3 h | inhibition, % at 6.95 µM | hit rate 47% among 2,900 | AID 743256;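 active means mean inhibition over the triplicate runs exceeds the activity threshold set in the earlier primary screen, cut at about 20% in these data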;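 further: 0% = DMSO wells and 100% = marimastat wells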
ADAM17 confirm – confirmation of inhibitors of human ADAM17. recombinant ADAM17, EDANS/DABCYL QFRET peptide cleavage. inhibition, % at 6.95 µM. shares compounds with ADAM17 inh. hit rate 65% among 2,900;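 active means mean inhibition across replicates above the hit cutoff set in the primary screen, cut at about 8.5% in these data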;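 further: 0% = DMSO wells and 100% = marimastat wells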
PLCg1 ctr – PLC-gamma1 inhibition, counter-screen for PLC-beta3 hits; inhibition, % at 12.3 µM; purified PLC-gamma1, fluorogenic substrate, fluorescence; hit rate 3.1% among 3,300; AID 743258; shares compounds with PLCg1 inh
PLCbeta3 conf – confirmation of human PLC-beta3 inhibitors; inhibition, % at 12.3 µM; hit rate 1% among 3,300; AID 743261; shares compounds with PLCg1 inh; purified PLC-beta3, fluorogenic substrate fluorescence; in the data active means inhibition above about 11%
An asterisk follows results filed as active; / = no result shown. Shown are actives, neighbours in structure and some others; about 2.3% of the full set was active somewhere. Unless noted, no stated cut-off is given here; in the data, active means inhibition above about 9.5%; inactive means the rest.

SMILES | PLCb3 inh | ADAM17 inh | PLCg1 inh | Tb MetRS inh | ADAM10 inh | Tb MetRS conf | Jurkat tox | TbMetRS FP orth | ADAM10 confirm | ADAM17 counter | ADAM10 counter | ADAM17 confirm | others
COc1ccc(NC(=O)CC2C(=O)N(C)C(=S)N2CCc2ccc(F)cc2)cc1 (configuration not stated) | -4 | 12* | 5 | 50* | 21* | 67* | 12 | 43* | 1 | 0 | 25* | 14*
O=C(NCC(c1ccccc1)c1ccccc1)[C@H](Cc1ccccc1)NC1(C(=O)NC2CCCCC2)CCCC1 | 1 | -2 | 0 | / | 2 | / | / | / | / | / | / | /
CCO[C@H]1OC(C(=O)NCc2nc3ccccc3[nH]2)=C[C@@H](c2csc3ccccc23)[C@@H]1CCCO | 2 | 12* | 2 | 7.6* | 12 | 38* | -1 | 13 | / | / | 6 | 6
CCOc1ccc(S(=O)(=O)Nc2cc(Cl)ccc2O)cc1 | 0 | 3 | 13* | 16* | 16 | 33* | 10 | 11 | / | / | / | / | PLCg1 ctr=-2;PLCbeta3 conf=-4
C=CCc1cccc(CNc2nc3ccccc3n2C)c1O | -4 | 11* | 2 | 28* | 20* | 46* | -1 | 26* | 3 | 1 | 32* | 17*
Cc1ccc(C2CC2C(=O)NNC(=S)Nc2cccc(Cl)c2)cc1 (configuration not stated) | 4 | 22* | 7 | 6.5* | 39* | 14* | 0 | 10 | 7 | 1 | 24* | 11*
CCCS(=O)(=O)NC(=O)C1(C)CCCN(C(=O)c2ccccc2OC(F)(F)F)C1 (configuration not stated) | / | / | / | 0 | / | / | / | / | / | / | / | /
COc1ccccc1OCC(=O)Nc1oc(-c2ccccc2)c(-c2ccccc2)c1C#N | -22 | 3 | -18 | -1 | 4 | / | / | / | / | / | / | /
CCc1cc(Cn2nc(-c3ccccc3)cc2C(=O)NCc2cccc(Br)c2)on1 | 2 | 14* | 3 | 53* | 21* | 77* | 4 | 69* | 13 | 4 | 36* | 22*
CCCN1CCc2c(sc(NC(=O)C3CCN(S(=O)(=O)c4cccs4)CC3)c2C(N)=O)C1 | -10 | -17 | -11 | 0 | -50 | / | / | / | / | / | / | /
COc1ccc(OC)c(NC(=O)Cc2csc(NC(=O)Nc3ccccc3OC)n2)c1 | -7 | 4 | 1 | -1 | 5 | / | / | / | / | / | / | /
COc1ccc(NC(=O)C2C3C=CC4(O3)C2C(=O)N(CCN2CCCCC2)C4C(=O)NC2CCCC(C)C2C)cc1 (configuration not stated) | -5 | -5 | -4 | 0 | -4 | / | / | / | / | / | / | /
O=C(Nc1ccccc1)Nc1cc(OCC(F)(F)F)cc(OCC(F)(F)F)c1 | 1 | 15* | 0 | 6.9* | 31* | 15* | 89* | 72* | 9 | 2 | 28* | 17*
CC(C)CNC(=O)c1cccc(NC(=O)c2ccc3c(c2)C(=O)N(C)C3=O)c1 | -4 | 1 | 4 | -1 | 7 | / | / | / | / | / | / | /
